# SR-BI HDL uptake = blocks mouse SR-BI lipid uptake from DiI-HDL. Q61009. ldlA[mSR-BI] CHO cells, DiI-HDL uptake fluorescence, 3 h. inhibition, % at 12.5 µM. 0.96% of 320,000 active. AID 488896;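 active means mean replicate inhibition of at least 70% and a set share of replicates each scoring 70 or more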;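 further: 0% = median of neutral control wells and 100% = median of positive control wells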
# Rin1 Abl inh = blocks binding of human Rin1 to Abl. TR-FRET Rin1/Abl binding, biochemical. inhibition, % at 7.35 µM. 0.4% of 360,000 active; in the data active means inhibition above about 5%, passing the limit was not always enough
# GRK2 inh = inhibitors of human GRK2 displacing RNA aptamer; P25098; bead flow cytometry, FAM-aptamer displacement from GRK2; inhibition of aptamer binding, % at 10 µM; 0.59% of 330,000 active; AID 488847;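 active means inhibition of aptamer binding above 40%, roughly 3 SD of noise, on plates passing a quality check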;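 further: median bead fluorescence of bound FAM aptamer so fluorescent compounds give negative values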
# Target sequence (P25098 whole entry, looked up): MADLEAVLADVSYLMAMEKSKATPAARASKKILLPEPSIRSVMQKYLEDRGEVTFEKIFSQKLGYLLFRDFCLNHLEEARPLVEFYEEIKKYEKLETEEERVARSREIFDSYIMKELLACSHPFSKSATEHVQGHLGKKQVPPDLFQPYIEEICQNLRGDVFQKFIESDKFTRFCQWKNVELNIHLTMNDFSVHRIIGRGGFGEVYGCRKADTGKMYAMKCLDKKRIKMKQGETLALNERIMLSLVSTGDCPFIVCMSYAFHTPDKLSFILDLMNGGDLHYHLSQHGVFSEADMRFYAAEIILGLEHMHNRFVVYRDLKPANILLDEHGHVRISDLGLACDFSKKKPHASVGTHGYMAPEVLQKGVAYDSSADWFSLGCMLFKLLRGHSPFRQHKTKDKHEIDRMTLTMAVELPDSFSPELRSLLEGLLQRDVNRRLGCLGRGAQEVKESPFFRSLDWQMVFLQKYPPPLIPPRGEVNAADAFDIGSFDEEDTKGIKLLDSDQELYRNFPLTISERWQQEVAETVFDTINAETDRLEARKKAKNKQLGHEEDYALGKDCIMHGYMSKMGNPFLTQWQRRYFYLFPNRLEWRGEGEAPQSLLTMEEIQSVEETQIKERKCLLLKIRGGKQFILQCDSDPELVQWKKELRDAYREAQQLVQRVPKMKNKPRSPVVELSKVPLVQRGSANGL
# SR-BI DiI-HDL act = SR-BI HDL lipid transfer activation. CHO ldlA[mSR-BI] cells, DiI-HDL uptake fluorescence, 3 h; 100 = double the neutral-control signal. activation, % at 12.5 µM. 0.096% of 320,000 active. AID 504775;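 active means mean replicate activation of at least 60% and every replicate at or above 60%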;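 further: 0% = median plate neutral-control signal and 100% = twice that signal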
#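 Test system: SR-BI-overexpressing, LDLR-lacking CHO cells; Medium: Ham's F12 with 0.5% BSA, HEPES 25 mM, pH 7.4; Schedule: 3 h, 37 °C; Technique: bottom-read fluorescence, 550/595 nm.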
# GRK2 CP1 = human GRK2 inhibition confirmation, cherry pick 1. shares compounds with GRK2 inh. bead-bound GRK2, FAM-aptamer displacement, flow cytometry. aptamer displacement, % at 10 µM. 4% of 2,000 active;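 active means aptamer displacement above 40%, near three times the noise of non-fluorescent compounds, on plates passing quality checks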;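 further: negative values mostly reflect intrinsic compound fluorescence rather than true enhancement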
# Aptamer quench = counter-screen for GRK2 aptamer inhibitors: fluorescent aptamer quenchers. shares compounds with GRK2 inh. Fluorescent RNA aptamer beads, quenching, flow cytometry; active compounds read high. fluorescence change (kMESF span), kMESF (test concentration not listed). 110 tested, under 10 active;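 active means compounds whose bead fluorescence drops by more than 37 kMESF across the dose range, marking them as dye quenchers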
# FAM quench CP1 = counter-screen for GRK2 aptamer inhibitors: fluorescent aptamer quenchers; shares compounds with GRK2 inh; Carboxyfluorescein RNA aptamer on beads, flow cytometry quenching; active compounds read low; fluorescence response (% of DMSO), % at 10 µM; 2,000 tested, under 10 active; AID 504580;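 active means compounds that quench the bead-bound fluorescent RNA probe, cutting fluorescence to under half of the solvent control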;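 further: counterscreen run without GRK2 so only probe quenching by compound is measured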
# GRK2 CP2 = confirmation of human GRK2 inhibitors binding RNA aptamer site; shares compounds with GRK2 inh; bead-bound GRK2, FAM-aptamer displacement, flow cytometry; inhibition of aptamer binding, % at 10 µM; 360 tested, under 10 active; AID 504782;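 active means inhibition of aptamer binding above 40%, about triple the noise seen with nonglowing compounds, on plates passing quality control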;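 further: negative values mostly come from compounds that fluoresce themselves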
# Aptamer quench3 = quenches fluorescent RNA aptamer, GRK2 hit artifact. shares compounds with GRK2 inh. change in fluorescence (kMESF span), kMESF (concentration not given with the values). 25 tested, under 10 active. Streptavidin beads, FAM-RNA aptamer fluorescence quenching, flow cytometry;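 active means compounds quenching the bead-bound labeled aptamer, with fluorescence dropping by more than 37 kMESF over the dose range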
# FAM quench CP2 = aptamer fluorescence quenching in GRK2 counter-screen; shares compounds with GRK2 inh; carboxyfluorescein RNA aptamer beads, flow cytometry quenching; active compounds read low; fluorescence response vs DMSO, % at 10 µM; 360 tested, under 10 active; AID 588494;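 active means response vs DMSO under 50%, meaning signal dropped by over half, treated as fluorescence quencher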;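 further: labelled aptamer on streptavidin beads without GRK2 as a quench counter-screen; 100% = bead fluorescence of DMSO wells and lower means quenching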
# FAM quench DR = counter-screen for GRK2 aptamer binding inhibitors: aptamer fluorescence quenching. shares compounds with GRK2 inh. Bead-bound FAM RNA aptamer fluorescence quenching, flow cytometry; active compounds read low. fluorescence ratio to DMSO, % at 11.1 µM. 35 tested, under 10 active;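 active means compounds that dim the fluorescent label, raw bead signal shifting by over 33 units between lowest and highest dose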
# * = called active by the depositor; ? = inconclusive; / = not tested or not shown. Hits are enriched below; roughly 1.9% of the tested compounds scored in any of these assays.
SMILES,SR-BI HDL uptake,Rin1 Abl inh,GRK2 inh,SR-BI DiI-HDL act,GRK2 CP1,FAM quench CP1,others
Cc1cc2ccccc2n1CCNC(=O)c1ccccc1,17.6,-5.6,100.0*,-17.6,29.5,102.1,Aptamer quench=-1.8
O=C(CCc1ccc(Oc2cc([N+](=O)[O-])cc([N+](=O)[O-])c2)cc1)NC1CCCC1,27.4,-1.8,99.0*,-27.4,2.0,91.9,
O=C(O)c1ccc2c3c(cccc13)C(=O)N(c1ccccc1)C2=O,-1.4,-1.6,40.0,1.4,/,/,
O=C(COC(=O)c1cc(S(=O)(=O)N2CCOCC2)ccc1Cl)c1ccc[nH]1,/,2.5,/,/,/,/,
CCOC(=O)C1(C)CCCN(C(=O)c2cccc(C#N)c2)C1 (stereo not drawn),/,0.3,/,/,/,/,
Nc1nc(NCCO)nc(NCc2ccccc2)c1[N+](=O)[O-],7.6,-0.9,97.0*,-7.6,4.2,96.4,
CC(=O)c1ccc(OC2(C)CCN(Cc3cc4ccccc4[nH]3)C2)cc1 (stereo not drawn),/,-1.7,/,/,/,/,
COCCn1nnnc1C(c1cccc(OC)c1OC)N1CCN(C(=O)c2ccco2)CC1 (stereo not drawn),/,-0.6,100.0*,/,0.6,102.1,
Cc1c(Br)cccc1NC(=O)C1(C)CCN1Cc1ccccc1OC(F)F (stereo not drawn),/,-4.1,/,/,/,/,
CN(C)S(=O)(=O)c1ccc(Nc2ccc(-c3ccc4c(c3)OCCO4)nn2)cc1,18.7,-0.4,1.0,-18.7,/,/,
CSc1ccccc1NC(=O)C1(C)CCN1C(=O)Cc1ccccc1Cl (stereo not drawn),/,-2.3,/,/,/,/,
CN(C(=O)c1cccc(Nc2ccc(-c3ccc4c(c3)OCCO4)nn2)c1)C1CCCCC1,64.7,0.3,0.0,-64.7,4.4,103.1,
CC(C)[C@H](NC(=O)c1ccco1)C(=O)Nc1ccc(N2CCCCCC2)cc1,/,1.0,/,/,/,/,
O=C(CCS(=O)(=O)c1ccc(Br)cc1)NCc1cccs1,-15.9,1.9,94.0*,15.9,57.5*,96.0,Aptamer quench=2.1;Aptamer quench3=4.1;FAM quench DR=98.0
CC1(C)Cc2c(sc(NC(=O)COc3cccc4ccccc34)c2C#N)C(C)(C)N1,-3.2,-2.0,63.0*,3.2,-34.8,131.0,
COc1ccc(N2c3ccccc3CN(Cc3ccccc3)[C@@H](C)[C@H]2Cc2cccnc2)cc1,/,-3.5,/,/,/,/,
COc1ccc([N+](=O)[O-])cc1NC(=O)CCS(=O)(=O)c1ccc(Br)cc1,5.3,-2.9,54.0*,-5.3,33.3,101.9,Aptamer quench=-7.6;Aptamer quench3=1.9;FAM quench DR=97.0
CCOc1cc(N2CCOCC2)c(OCC)cc1NC(=O)c1cc(S(=O)(=O)N2CCOCC2)ccc1C,68.7,-3.6,8.0,-68.7,-0.4,97.1,
O=C1C(Cl)=C(N2CCCCC2)C(=O)C(Cl)=C1c1cnc(N2CCCCC2)s1,-20.6,4.8,/,20.6,/,/,
O=C(Nc1cccc(-c2ccc(N3CCOCC3)nn2)c1)c1ccccc1,6.9,-7.3,0.0,-6.9,18.9,100.0,Aptamer quench=-1.6
COc1cc(OC)c(/C=N/NC(=O)c2ccc(NC(C)=O)cc2)cc1Br,?,1.1,/,-70.7,/,/,
CSc1c(CC(=O)Nc2ccccc2C(F)(F)F)n(Cc2ccccc2)c2ccccc12,-9.3,0.0,100.0*,9.3,/,/,GRK2 CP2=-2.8;FAM quench CP2=101.0
C[C@H]1CN([C@@H](C)CO)C(=O)c2cccc(NS(=O)(=O)c3ccc(Cl)cc3)c2O[C@@H]1CN(C)CC1CCCCC1,-11.4,4.8,3.0,11.4,/,/,
CC1(C(=O)N2CC3(CC(c4cccc(NC(=O)CC(c5ccccc5)c5ccccc5)c4)=NO3)C[C@@H]2C(N)=O)CC1 (stereo partly drawn),60.2,3.3,0.0,-60.2,/,/,GRK2 CP2=6.4;FAM quench CP2=99.0
COc1ccc(CNC(=O)C2COc3ccccc3O2)c(OC)c1 (stereo not drawn),-1.2,-1.9,4.0,1.2,-2.6,99.0,
SMILES,SR-BI HDL uptake,Rin1 Abl inh,GRK2 inh,SR-BI DiI-HDL act,GRK2 CP1,FAM quench CP1,others
O=C(Nc1cccnc1)c1cnn2c(C(F)F)cc(C3CC3)nc12,3.5,-0.3,1.0,-3.5,/,/,
O=C(CCCCC(=O)NCc1cccs1)NCc1cccs1,-19.8,1.7,1.0,19.7,/,/,
CC1=C(C(=O)N2CCOCC2)CC(CC(=O)NC2CCCC2)C(=O)N1CCCN1CCCC1=O (stereo not drawn),/,1.6,/,/,/,/,
COC(=O)[C@]1(C)N[C@H](c2ccc(-c3ccc(Cl)c(Cl)c3)c(OC)c2)[C@@H]2C(=O)N(C)C(=O)[C@@H]21,51.6,2.0,3.0,-51.6,/,/,
COc1cc(C2N(c3ccccn3)C(=O)C3CCCN32)cc(OC)c1OC (stereo not drawn),-10.8,0.6,59.0*,10.8,-1.8,99.2,
Cc1ccc(C(=O)Nc2cccc(C(F)(F)F)c2)cc1NC(=O)c1nccn1C,30.4,-3.7,2.0,-30.4,/,/,
CN(CC(=O)Nc1ccc(N2CCOCC2)cc1)C(=O)CCc1ccccc1Cl,10.2,-1.1,0.0,-10.2,-1.1,98.1,
CCN1CCN(c2nnc(-c3ccccc3)c3ccccc23)CC1,3.6,-1.9,0.0,-3.6,/,/,
O=C(CCS(=O)(=O)c1ccc(Br)cc1)NCc1ccco1,3.8,-3.3,63.0*,-3.8,28.4,99.2,Aptamer quench=-2.9;Aptamer quench3=2
COc1ccc(CCN2CCCn3c2nc2c3c(=O)n(CC(C)C)c(=O)n2C)cc1OC,-3.3,0.9,54.0*,3.3,0.1,105.0,
N#CC1=C2SCN(Cc3ccco3)CN2C(=O)CC1c1c(F)cccc1Cl (stereo not drawn),-17.2,-0.9,88.0*,17.2,-2.5,100.3,
CN(C)C(=O)c1ccc(-n2cccn2)nc1,-24.4,3.0,1.0,24.4,/,/,
CN1CCN(c2ccc([N+](=O)[O-])cc2C(=O)c2ccccc2)CC1,-50.9,-4.8,7.0,50.9,/,/,
Cc1sc2c(c1C)C(=O)/C(=C\Nc1ccccn1)S(=O)(=O)N2C,29.1,1.1,57.0*,-29.1,-2.5,94.3,
CN1CCN(C2CN(CCc3ccccc3)S(=O)(=O)C2)CC1 (stereo not drawn),/,-0.6,/,/,/,/,
Cc1ccc([N+](=O)[O-])cc1S(=O)(=O)NCC1COc2ccccc2O1 (stereo not drawn),25.9,0.7,54.0*,-25.9,1.9,101.9,
CC(C)CC1C(=O)N(Cc2cn(Cc3ccco3)nn2)CCS(=O)(=O)N1Cc1ccc(-c2cccc(N(C)C)c2)cc1 (stereo not drawn),/,0.0,/,/,/,/,
CCN(CC(=O)Nc1c(F)cccc1F)C(=O)/C=C/c1ccc2ccccc2n1,0.7,2.0,94.0*,-0.7,30.7,92.1,
O=C(CNCC1CCCCC1)Nc1ccc(OC(F)(F)F)cc1,-10.6,-1.5,0.0,10.6,/,/,

# Screening data from PubChem.
